Experimental data taken from ChEMBL document CHEMBL3397001, “Metabolic glycoengineering sensitizes drug-resistant pancreatic cancer cells to tyrosine kinase inhibitors erlotinib and gefitinib” (2015).
Active and inactive are the calls of the source.

Assays:
[1] = target: Epidermal growth factor receptor (Homo sapiens) (UniProt P00533); test: Increase in sialylation of EGFR in human SW1990 cells after 48 hrs by mass spectrometry based glycosite and glycan analysis method; assay type: cell-based
Procedure, shortened: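 EGFR sialylation in treated cells assessed by mass spectrometry-based glycosite and glycan analysis.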

[2] = target: Epidermal growth factor receptor (Homo sapiens) (UniProt P00533); test: Inhibition of Alexa fluor 488-labeled EGFbinding to EGFR in human SW1990 cells assessed as reduction in available surface bound EGFR at 100 uM after 1 hr by flow cytometry; assay type: cell-based
Procedure, shortened: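 Intact cells incubated with Alexa Fluor 488-labeled EGF for one hour at room temperature, then surface-bound label read by flow cytometry (saturation binding). At least 3 biological replicates; mean ± SEM.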

[3] = target: Epidermal growth factor receptor (Homo sapiens) (UniProt P00533); test: Inhibition of EGFR phosphorylation in human SW1990 cells at 50 and 100 uM by immunofluorescence assay; assay type: cell-based
Procedure, shortened: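 Treated cells stimulated with EGF for 2.0 min, fixed, stained with anti-p-EGFR plus FITC-labeled anti-rabbit secondary and DAPI, then imaged by immunofluorescence microscopy.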

[4] = target: Epidermal growth factor receptor (Homo sapiens) (UniProt P00533); test: Inhibition of EGFR phosphorylation in human SW1990 cells at 25 to 100 uM by Western blotting method; assay type: cell-based
Procedure, shortened: (§1)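 Cells exposed to increasing analog levels; lysates immunoblotted for phospho-EGFR and total EGFR. Significance threshold p < 0.05.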

[5] = tested on: SW1990; test: Effect on total EGFR levels in human SW1990 cells at 25 to 100 uM by Western blotting method; assay type: functional, cell-based; procedure, shortened: as §1
[6] = target: Epidermal growth factor receptor (Homo sapiens) (UniProt P00533); test: Inhibition of EGFR-mediated STAT3 phosphorylation in human SW1990 cells at 25 to 100 uM by Western blotting method; assay type: cell-based
Procedure, shortened: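 Cells treated at several analog concentrations; lysates immunoblotted for phospho-STAT3, with band intensity quantified by densitometry. At least 3 biological replicates; mean + SEM; p < 0.05.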

[7] = tested on: SW1990; test: Inhibition of cell proliferation of human SW1990 cells at 100 to 300 uM after 48 hrs by cell counting method; assay type: functional, cell-based
[8] = tested on: SW1990; test: Inhibition of cell proliferation of human SW1990 cells at 25 and 50 uM after 48 hrs by cell counting method; assay type: functional, cell-based
[9] = tested on: SW1990; test: Potentiation of erlotinib-induced antiproliferative effect against human SW1990 cells pre-treated with 50 uM compound for 48 hrs followed by erlotinib exposure for additional after 72 hrs by cell counting method; assay type: functional, cell-based
Procedure, shortened: (§2)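 Cells given sugar analog (0, 25 or 50 μM; 12.5 or 25 μM for the azido analog) plus a concentration range of erlotinib or gefitinib, and growth inhibition measured. Synergy expressed as Combination Index, CI = D1/(Dx)1 + D2/(Dx)2, plotted against percent inhibition. At least 3 biological replicates; mean ± SEM.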

[10] = tested on: SW1990; test: Potentiation of gefitinib-induced antiproliferative effect against human SW1990 cells pre-treated with 50 uM compound for 48 hrs […] for additional after 72 hrs by cell counting method; assay type: functional, cell-based; procedure, shortened: as §2
[11] = tested on: SW1990; test: Potentiation of gefitinib-induced antiproliferative effect against human SW1990 cells assessed as combination index pre-treated with 50 uM compound for 48 hrs […] for additional after 72 hrs by cell counting method; assay type: functional; procedure, shortened: as §2
[12] = tested on: SW1990; test: Potentiation of erlotinib-induced antiproliferative effect against human SW1990 cells assessed as combination index pre-treated with 50 uM compound for 48 hrs followed by erlotinib exposure for additional after 72 hrs by cell counting method; assay type: functional; procedure, shortened: as §2
[13] = tested on: SW1990; test: Potentiation of erlotinib-induced antiproliferative effect against human SW1990 cells pre-treated with 25 uM compound for 48 hrs followed by erlotinib exposure for additional after 72 hrs by cell counting method; assay type: functional, cell-based; procedure, shortened: as §2
[14] = tested on: SW1990; test: Potentiation of gefitinib-induced antiproliferative effect against human SW1990 cells pre-treated with 25 uM compound for 48 hrs […] for additional after 72 hrs by cell counting method; assay type: functional, cell-based; procedure, shortened: as §2
[15] = tested on: SW1990; test: Potentiation of erlotinib-induced antiproliferative effect against human SW1990 cells assessed as combination index pre-treated with 12.5 and 25 uM compound for 48 hrs followed by erlotinib exposure for additional after 72 hrs by cell counting method; assay type: functional; procedure, shortened: as §2
[16] = tested on: SW1990; test: Inhibition of cell proliferation of human SW1990 cells at <25 uM after 72 hrs by cell counting method

Epidermal growth factor receptor (Homo sapiens), sequence (P00533 whole entry): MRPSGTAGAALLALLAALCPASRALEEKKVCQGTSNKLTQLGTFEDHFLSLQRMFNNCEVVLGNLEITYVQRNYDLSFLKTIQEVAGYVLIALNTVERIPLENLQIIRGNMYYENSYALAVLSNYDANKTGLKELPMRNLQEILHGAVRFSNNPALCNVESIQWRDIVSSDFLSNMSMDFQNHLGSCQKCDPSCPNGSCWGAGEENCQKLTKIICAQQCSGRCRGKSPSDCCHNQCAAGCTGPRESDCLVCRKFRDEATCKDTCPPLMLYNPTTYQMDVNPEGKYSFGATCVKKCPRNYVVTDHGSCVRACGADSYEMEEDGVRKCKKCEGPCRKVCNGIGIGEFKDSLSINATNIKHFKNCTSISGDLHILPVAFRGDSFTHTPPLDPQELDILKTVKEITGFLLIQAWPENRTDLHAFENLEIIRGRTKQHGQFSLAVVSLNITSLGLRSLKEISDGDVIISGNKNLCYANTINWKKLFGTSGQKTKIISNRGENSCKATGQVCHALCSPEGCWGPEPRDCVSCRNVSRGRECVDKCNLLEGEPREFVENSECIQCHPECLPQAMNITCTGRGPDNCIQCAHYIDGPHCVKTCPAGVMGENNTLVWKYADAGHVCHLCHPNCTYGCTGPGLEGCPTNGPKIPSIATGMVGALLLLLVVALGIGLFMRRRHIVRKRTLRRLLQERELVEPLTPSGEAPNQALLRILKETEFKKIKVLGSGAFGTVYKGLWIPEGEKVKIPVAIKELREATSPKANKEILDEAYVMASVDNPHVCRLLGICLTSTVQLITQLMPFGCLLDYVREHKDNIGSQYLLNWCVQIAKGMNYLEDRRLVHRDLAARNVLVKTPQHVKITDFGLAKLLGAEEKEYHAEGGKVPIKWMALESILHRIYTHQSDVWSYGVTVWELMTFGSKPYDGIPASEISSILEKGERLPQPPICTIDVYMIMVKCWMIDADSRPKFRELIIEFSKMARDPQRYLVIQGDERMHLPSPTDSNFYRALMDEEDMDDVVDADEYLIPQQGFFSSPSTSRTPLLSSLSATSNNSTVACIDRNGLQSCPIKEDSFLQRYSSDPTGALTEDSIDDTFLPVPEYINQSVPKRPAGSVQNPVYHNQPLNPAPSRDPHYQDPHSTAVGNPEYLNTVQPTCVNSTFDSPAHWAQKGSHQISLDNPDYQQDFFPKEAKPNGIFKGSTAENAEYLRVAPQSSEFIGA

| fold change (FC) [1] | inhibition [2] | inhibition [3] | inhibition [4] | inhibition [6] | Structure (SMILES) | Activity [5] | inhibition [7] | inhibition [8] | Activity [9] | Activity [10] | CI [11] | CI [12] | Activity [13] | Activity [14] | CI [15] | inhibition [16] |
| --- | --- | --- | --- | --- | --- | --- | --- | --- | --- | --- | --- | --- | --- | --- | --- | --- |
| 2 | Active | Active | Active | Dose-dependent effect | CCCC(=O)OC1O[C@H](CO)[C@@H](OC(=O)CCC)[C@H](OC(=O)CCC)[C@@H]1NC(C)=O (stereo partly specified) | inactive | Active | inactive | Active | Active | 0.23 | 0.23 | Active | Active |  |  |
|  |  |  |  |  | CCCC(=O)OC1O[C@H](CO)[C@@H](OC(=O)CCC)[C@H](OC(=O)CCC)[C@@H]1NC(=O)CN=[N+]=[N-] (stereo partly specified) |  |  |  |  |  |  |  |  |  | 0.34 | Active |
